# According to the M2OR odorant receptor database:
# Positions count from the first letter of the chain named.
# Key:
# Settings in all cases: stereoisomer not certain
# OR2M4 (Homo sapiens) = molecular target: T1, OR2M4 (Homo sapiens) (UniProt Q96R27)
# T1 sequence (whole entry): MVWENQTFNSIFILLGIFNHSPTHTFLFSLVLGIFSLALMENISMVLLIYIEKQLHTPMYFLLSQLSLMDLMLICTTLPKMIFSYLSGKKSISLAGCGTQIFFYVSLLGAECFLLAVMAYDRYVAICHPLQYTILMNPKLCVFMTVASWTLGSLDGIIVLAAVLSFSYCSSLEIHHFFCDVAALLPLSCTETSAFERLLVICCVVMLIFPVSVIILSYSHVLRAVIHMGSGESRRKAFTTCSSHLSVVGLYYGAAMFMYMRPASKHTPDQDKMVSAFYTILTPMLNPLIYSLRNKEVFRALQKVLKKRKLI
# Method in brief: (§1)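 Values were gathered from published papers (main text and supplementary material), with extra details requested from the original authors when needed, and checked for typos and inconsistencies. Each receptor–molecule pair is called responsive (active) if the original authors judged the measured signal statistically different from baseline, and non-responsive (inactive) otherwise. Assay methods varied by source, often transient mammalian cell-line luciferase assays. Recorded details include cell line, G-protein, co-transfected protein and tags.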
# OR2M5 (Homo sapiens) = molecular target: T2, OR2M5 (Homo sapiens) (UniProt A3KFT3)
# T2 sequence (whole entry): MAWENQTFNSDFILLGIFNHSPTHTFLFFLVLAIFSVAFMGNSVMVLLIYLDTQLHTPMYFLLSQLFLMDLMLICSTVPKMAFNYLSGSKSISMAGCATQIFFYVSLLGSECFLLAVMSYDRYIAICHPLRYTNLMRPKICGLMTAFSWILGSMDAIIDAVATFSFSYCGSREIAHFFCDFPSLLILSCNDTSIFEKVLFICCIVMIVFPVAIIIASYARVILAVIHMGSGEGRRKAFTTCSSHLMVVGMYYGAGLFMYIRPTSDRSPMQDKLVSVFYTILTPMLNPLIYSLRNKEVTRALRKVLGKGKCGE
# Method in brief: as §1
# OR2M5 D11G = system: T3, OR2M5 D11G
# T3 sequence (whole entry): T2 sequence (whole entry) with D11G
# Method in brief: as §1
# OR2M3 D11N = system: OR2M3 D11N
# Sequence of OR2M3 D11N (as listed by the source, stated change not applied): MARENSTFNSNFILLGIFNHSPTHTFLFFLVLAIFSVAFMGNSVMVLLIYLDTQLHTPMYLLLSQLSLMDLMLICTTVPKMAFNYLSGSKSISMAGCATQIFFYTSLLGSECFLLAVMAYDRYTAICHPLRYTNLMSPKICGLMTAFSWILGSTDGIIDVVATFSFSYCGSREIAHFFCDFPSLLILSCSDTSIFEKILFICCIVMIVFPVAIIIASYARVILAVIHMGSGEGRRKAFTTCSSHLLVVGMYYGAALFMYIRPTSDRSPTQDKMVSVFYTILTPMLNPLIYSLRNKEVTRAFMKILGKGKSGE
# Method in brief: as §1
# OR2M3 I13L A33G M144T = system: OR2M3 I13L A33G M144T
# Method in brief: as §1
# OR2M3 I13L A33G R266H = system: OR2M3 I13L A33G R266H
# Method in brief: as §1
# OR2M3 I13L A33G = system: OR2M3 I13L A33G
# Method in brief: as §1
# OR2M3 I13L M144T = system: OR2M3 I13L M144T
# Method in brief: as §1
# OR2M3 I13L = system: OR2M3 I13L
# Sequence of OR2M3 I13L (as listed by the source, stated change not applied): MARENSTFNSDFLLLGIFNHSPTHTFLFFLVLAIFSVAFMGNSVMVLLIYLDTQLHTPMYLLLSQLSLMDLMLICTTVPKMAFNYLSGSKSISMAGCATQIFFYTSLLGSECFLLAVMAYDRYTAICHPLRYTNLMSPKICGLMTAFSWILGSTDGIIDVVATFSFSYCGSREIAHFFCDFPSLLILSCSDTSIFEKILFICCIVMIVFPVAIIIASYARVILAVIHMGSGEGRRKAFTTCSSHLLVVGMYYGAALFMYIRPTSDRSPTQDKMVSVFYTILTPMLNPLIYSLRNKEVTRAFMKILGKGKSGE
# Method in brief: as §1
# OR2M3 I198V = system: OR2M3 I198V
# Sequence of OR2M3 I198V (as listed by the source, stated change not applied): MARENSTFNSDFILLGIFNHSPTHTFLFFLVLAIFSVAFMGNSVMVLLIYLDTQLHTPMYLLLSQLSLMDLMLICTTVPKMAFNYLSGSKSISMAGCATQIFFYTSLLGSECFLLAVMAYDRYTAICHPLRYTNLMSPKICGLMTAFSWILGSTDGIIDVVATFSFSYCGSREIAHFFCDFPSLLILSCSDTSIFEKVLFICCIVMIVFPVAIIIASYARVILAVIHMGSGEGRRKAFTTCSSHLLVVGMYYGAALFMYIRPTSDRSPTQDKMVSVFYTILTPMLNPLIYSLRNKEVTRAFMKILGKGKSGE
# Method in brief: as §1
# OR2M3 I289N = system: OR2M3 I289N
# Sequence of OR2M3 I289N (as listed by the source, stated change not applied): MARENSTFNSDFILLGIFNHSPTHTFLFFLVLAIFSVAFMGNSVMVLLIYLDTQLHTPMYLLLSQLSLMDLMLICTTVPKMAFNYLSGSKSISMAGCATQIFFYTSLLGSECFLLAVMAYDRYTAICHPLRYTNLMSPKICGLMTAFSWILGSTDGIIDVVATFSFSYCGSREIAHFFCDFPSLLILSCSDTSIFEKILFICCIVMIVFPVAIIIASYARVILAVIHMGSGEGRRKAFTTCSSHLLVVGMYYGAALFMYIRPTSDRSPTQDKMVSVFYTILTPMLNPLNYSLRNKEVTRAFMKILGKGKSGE
# Method in brief: as §1
# OR2M3 L63F = system: OR2M3 L63F
# Sequence of OR2M3 L63F (as listed by the source, stated change not applied): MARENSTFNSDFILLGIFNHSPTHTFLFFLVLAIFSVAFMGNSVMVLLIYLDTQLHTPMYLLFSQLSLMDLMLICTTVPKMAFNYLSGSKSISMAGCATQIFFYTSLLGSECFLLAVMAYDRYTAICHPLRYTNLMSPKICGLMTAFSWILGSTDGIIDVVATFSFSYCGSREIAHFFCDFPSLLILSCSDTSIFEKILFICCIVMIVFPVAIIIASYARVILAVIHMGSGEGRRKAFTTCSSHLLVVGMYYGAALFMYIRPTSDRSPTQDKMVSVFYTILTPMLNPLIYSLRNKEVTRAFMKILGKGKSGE
# Method in brief: as §1
# OR2M3 M144T = system: OR2M3 M144T
# Sequence of OR2M3 M144T (as listed by the source, stated change not applied): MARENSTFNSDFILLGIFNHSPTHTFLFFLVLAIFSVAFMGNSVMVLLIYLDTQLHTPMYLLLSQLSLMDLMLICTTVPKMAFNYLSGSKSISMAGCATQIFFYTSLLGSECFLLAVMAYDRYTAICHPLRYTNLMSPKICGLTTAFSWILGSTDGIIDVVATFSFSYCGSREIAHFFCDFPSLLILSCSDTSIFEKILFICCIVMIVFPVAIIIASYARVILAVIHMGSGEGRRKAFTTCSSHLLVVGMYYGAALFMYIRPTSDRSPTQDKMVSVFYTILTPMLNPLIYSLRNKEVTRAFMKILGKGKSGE
# Method in brief: as §1
# OR2M3 M302T = system: OR2M3 M302T
# Sequence of OR2M3 M302T (as listed by the source, stated change not applied): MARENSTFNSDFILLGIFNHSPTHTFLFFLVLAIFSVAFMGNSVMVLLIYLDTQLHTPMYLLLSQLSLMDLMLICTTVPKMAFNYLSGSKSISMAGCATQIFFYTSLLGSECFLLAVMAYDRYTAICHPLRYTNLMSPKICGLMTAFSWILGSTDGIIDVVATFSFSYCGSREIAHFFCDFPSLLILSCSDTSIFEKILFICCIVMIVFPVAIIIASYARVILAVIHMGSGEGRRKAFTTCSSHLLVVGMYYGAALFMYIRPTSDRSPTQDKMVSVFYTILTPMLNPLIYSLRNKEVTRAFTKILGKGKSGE
# Method in brief: as §1
# OR2M3 R266H = system: OR2M3 R266H
# Sequence of OR2M3 R266H (as listed by the source, stated change not applied): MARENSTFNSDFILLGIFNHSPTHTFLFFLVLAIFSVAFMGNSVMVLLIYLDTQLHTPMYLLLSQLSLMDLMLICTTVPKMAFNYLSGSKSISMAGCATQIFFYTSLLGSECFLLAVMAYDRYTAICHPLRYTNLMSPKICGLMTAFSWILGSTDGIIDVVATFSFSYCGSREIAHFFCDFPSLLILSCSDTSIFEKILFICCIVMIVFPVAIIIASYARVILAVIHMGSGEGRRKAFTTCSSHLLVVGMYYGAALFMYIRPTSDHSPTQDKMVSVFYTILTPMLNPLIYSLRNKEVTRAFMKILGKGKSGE
# Method in brief: as §1
# OR2M3 R293S = system: OR2M3 R293S
# Sequence of OR2M3 R293S (as listed by the source, stated change not applied): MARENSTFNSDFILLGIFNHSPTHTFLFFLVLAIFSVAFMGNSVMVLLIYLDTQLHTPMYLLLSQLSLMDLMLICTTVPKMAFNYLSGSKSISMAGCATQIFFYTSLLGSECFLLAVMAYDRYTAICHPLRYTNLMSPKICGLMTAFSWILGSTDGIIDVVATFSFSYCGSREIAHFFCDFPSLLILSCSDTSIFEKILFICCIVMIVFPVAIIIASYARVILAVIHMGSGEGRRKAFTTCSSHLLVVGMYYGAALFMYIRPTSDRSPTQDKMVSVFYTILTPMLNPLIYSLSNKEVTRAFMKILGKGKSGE
# Method in brief: as §1
# OR2M3 V78I = system: OR2M3 V78I
# Sequence of OR2M3 V78I (as listed by the source, stated change not applied): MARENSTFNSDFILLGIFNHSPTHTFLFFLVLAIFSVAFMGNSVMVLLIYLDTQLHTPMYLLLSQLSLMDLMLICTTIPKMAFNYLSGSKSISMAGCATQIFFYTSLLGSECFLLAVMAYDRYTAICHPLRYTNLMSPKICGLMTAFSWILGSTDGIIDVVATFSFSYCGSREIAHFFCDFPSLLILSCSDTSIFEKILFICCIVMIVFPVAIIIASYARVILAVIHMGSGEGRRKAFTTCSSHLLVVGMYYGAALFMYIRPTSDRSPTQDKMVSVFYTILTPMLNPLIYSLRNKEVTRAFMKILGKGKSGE
# Method in brief: as §1
# OR2M3 Y259H = system: OR2M3 Y259H
# Sequence of OR2M3 Y259H (as listed by the source, stated change not applied): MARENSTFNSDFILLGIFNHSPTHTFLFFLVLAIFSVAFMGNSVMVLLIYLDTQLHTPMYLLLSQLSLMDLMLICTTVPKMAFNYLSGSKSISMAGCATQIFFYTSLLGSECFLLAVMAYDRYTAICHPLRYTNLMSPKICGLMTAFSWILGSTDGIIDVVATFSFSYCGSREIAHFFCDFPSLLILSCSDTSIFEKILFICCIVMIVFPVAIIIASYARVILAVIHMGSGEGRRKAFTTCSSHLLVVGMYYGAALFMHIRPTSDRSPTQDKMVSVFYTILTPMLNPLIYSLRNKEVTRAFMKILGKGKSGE
# Method in brief: as §1
# OR2M5 A156G = system: OR2M5 A156G
# Sequence of OR2M5 A156G (as listed by the source, stated change not applied): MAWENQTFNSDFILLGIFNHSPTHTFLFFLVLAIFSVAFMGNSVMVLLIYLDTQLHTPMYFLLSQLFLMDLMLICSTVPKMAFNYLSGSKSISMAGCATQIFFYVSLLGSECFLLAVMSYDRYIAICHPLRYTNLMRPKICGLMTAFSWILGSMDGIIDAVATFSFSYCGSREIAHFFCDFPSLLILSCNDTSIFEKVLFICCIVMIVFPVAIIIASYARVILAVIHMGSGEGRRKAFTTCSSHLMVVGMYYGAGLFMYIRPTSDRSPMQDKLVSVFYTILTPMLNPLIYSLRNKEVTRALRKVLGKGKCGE
# Method in brief: as §1
# OR2M5 A160V = system: OR2M5 A160V
# Sequence of OR2M5 A160V (as listed by the source, stated change not applied): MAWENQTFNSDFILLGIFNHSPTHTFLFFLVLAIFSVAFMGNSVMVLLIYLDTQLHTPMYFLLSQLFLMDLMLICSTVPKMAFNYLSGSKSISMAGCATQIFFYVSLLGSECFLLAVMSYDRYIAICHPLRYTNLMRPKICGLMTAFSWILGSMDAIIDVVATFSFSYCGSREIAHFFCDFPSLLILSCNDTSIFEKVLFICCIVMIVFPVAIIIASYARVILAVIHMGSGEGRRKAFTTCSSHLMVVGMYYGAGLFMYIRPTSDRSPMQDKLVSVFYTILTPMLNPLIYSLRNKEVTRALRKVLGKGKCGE
# Method in brief: as §1
smiles,measurement,setting,value
OCc1ccccc1,odorant receptor agonist call,OR2M4 (Homo sapiens),inactive
C=CC(C)(CCC=C(C)C)OC(C)=O (stereo not drawn),odorant receptor agonist call,OR2M4 (Homo sapiens),inactive
CC1=C(O)C(=O)OC1C (stereo not drawn),odorant receptor agonist call,OR2M4 (Homo sapiens),inactive
same,odorant receptor agonist call,OR2M5 (Homo sapiens),inactive
same,odorant receptor agonist call,OR2M5 D11G,inactive
CCCCC1CCC(=O)O1 (stereo not drawn),odorant receptor agonist call,OR2M4 (Homo sapiens),inactive
COC1CC2CC1C1CC(C=O)CC21 (stereo not drawn),odorant receptor agonist call,OR2M4 (Homo sapiens),inactive
CC(CO)CS (stereo not drawn),odorant receptor agonist call,OR2M4 (Homo sapiens),inactive
same,odorant receptor agonist call,OR2M5 (Homo sapiens),inactive
CC(C)=CCCC(C)=CCO,odorant receptor agonist call,OR2M4 (Homo sapiens),inactive
CCC1OC(=O)C(O)=C1C (stereo not drawn),odorant receptor agonist call,OR2M4 (Homo sapiens),inactive
same,odorant receptor agonist call,OR2M5 (Homo sapiens),inactive
same,odorant receptor agonist call,OR2M5 D11G,inactive
C=CCOC(=O)COCCC(C)C,odorant receptor agonist call,OR2M4 (Homo sapiens),inactive
CCCC(C)C(=O)OCC (stereo not drawn),odorant receptor agonist call,OR2M4 (Homo sapiens),inactive
CCCCCC(=O)C(C)C(C)=O (stereo not drawn),odorant receptor agonist call,OR2M4 (Homo sapiens),inactive
same,odorant receptor agonist call,OR2M5 (Homo sapiens),inactive
CCCC(S)CCOC(C)=O (stereo not drawn),odorant receptor agonist call,OR2M4 (Homo sapiens),inactive
same,odorant receptor agonist call,OR2M5 (Homo sapiens),inactive
same,odorant receptor agonist call,OR2M5 D11G,inactive
CCCCCC1COCCC1OC(C)=O (stereo not drawn),odorant receptor agonist call,OR2M4 (Homo sapiens),inactive
Cc1cnc(C)c(C)n1,odorant receptor agonist call,OR2M4 (Homo sapiens),inactive
same,odorant receptor agonist call,OR2M5 (Homo sapiens),inactive
same,odorant receptor agonist call,OR2M5 D11G,inactive
CC(CC=O)c1ccc(C(C)(C)C)cc1 (stereo not drawn),odorant receptor agonist call,OR2M4 (Homo sapiens),inactive
CC=CC(=O)C1C(C)=CCCC1(C)C (stereo not drawn),odorant receptor agonist call,OR2M4 (Homo sapiens),active
CCC=C(C)C(O)CCCCC (stereo not drawn),odorant receptor agonist call,OR2M4 (Homo sapiens),inactive
Cc1occc(=O)c1OC(=O)C(C)C,odorant receptor agonist call,OR2M4 (Homo sapiens),inactive
CC1=C(O)C(=O)C(C)O1 (stereo not drawn),odorant receptor agonist call,OR2M4 (Homo sapiens),inactive
same,odorant receptor agonist call,OR2M5 (Homo sapiens),inactive
same,odorant receptor agonist call,OR2M5 D11G,inactive
CC(=O)OCc1ccccc1,odorant receptor agonist call,OR2M4 (Homo sapiens),inactive
CCCCCC1C(=O)CCC1CC(=O)OC (stereo not drawn),odorant receptor agonist call,OR2M4 (Homo sapiens),inactive
CC(C)CCCC(C)(C)O,odorant receptor agonist call,OR2M4 (Homo sapiens),inactive
CC(=O)c1c(C)c([N+](=O)[O-])c(C(C)(C)C)c([N+](=O)[O-])c1C,odorant receptor agonist call,OR2M5 (Homo sapiens),inactive
CC(C)(C)C1CCCCC1OCCCCO (stereo not drawn),odorant receptor agonist call,OR2M4 (Homo sapiens),inactive
CC1=CCC2CC1C2(C)C (stereo not drawn),odorant receptor agonist call,OR2M4 (Homo sapiens),inactive
CC1CCCCCCCCCCCCC(=O)C1 (stereo not drawn),odorant receptor agonist call,OR2M5 (Homo sapiens),inactive
COc1ccc(C)cc1,odorant receptor agonist call,OR2M4 (Homo sapiens),active
CCC1OC(C)=C(O)C1=O (stereo not drawn),odorant receptor agonist call,OR2M4 (Homo sapiens),inactive
same,odorant receptor agonist call,OR2M5 (Homo sapiens),inactive
same,odorant receptor agonist call,OR2M5 D11G,inactive
CCC(S)C(C)CO (stereo not drawn),odorant receptor agonist call,OR2M3 D11N,active
same,odorant receptor agonist call,OR2M3 I13L A33G M144T,inactive
same,odorant receptor agonist call,OR2M3 I13L A33G R266H,active
same,odorant receptor agonist call,OR2M3 I13L A33G,active
same,odorant receptor agonist call,OR2M3 I13L M144T,active
same,odorant receptor agonist call,OR2M3 I13L,active
same,odorant receptor agonist call,OR2M3 I198V,active
same,odorant receptor agonist call,OR2M3 I289N,inactive
same,odorant receptor agonist call,OR2M3 L63F,inactive
same,odorant receptor agonist call,OR2M3 M144T,active
same,odorant receptor agonist call,OR2M3 M302T,active
same,odorant receptor agonist call,OR2M3 R266H,active
same,odorant receptor agonist call,OR2M3 R293S,active
same,odorant receptor agonist call,OR2M3 V78I,active
same,odorant receptor agonist call,OR2M3 Y259H,inactive
same,odorant receptor agonist call,OR2M4 (Homo sapiens),inactive
same,odorant receptor agonist call,OR2M5 (Homo sapiens),inactive
same,odorant receptor agonist call,OR2M5 A156G,inactive
same,odorant receptor agonist call,OR2M5 A160V,inactive
CC1CC(C)(c2ccccc2)CO1 (stereo not drawn),odorant receptor agonist call,OR2M4 (Homo sapiens),inactive
CCCCC(S)C(C)CO (stereo not drawn),odorant receptor agonist call,OR2M4 (Homo sapiens),inactive
same,odorant receptor agonist call,OR2M5 (Homo sapiens),inactive
CC(C)=CCCC(C)CC=O (stereo not drawn),odorant receptor agonist call,OR2M4 (Homo sapiens),inactive
CC(=O)C=CC1=C(C)CCCC1(C)C,odorant receptor agonist call,OR2M4 (Homo sapiens),inactive
CCC(=O)C=CC1C(C)=CCCC1(C)C (stereo not drawn),odorant receptor agonist call,OR2M4 (Homo sapiens),inactive
CCCCCC(S)C(C)CO (stereo not drawn),odorant receptor agonist call,OR2M4 (Homo sapiens),inactive
same,odorant receptor agonist call,OR2M5 (Homo sapiens),inactive
CCCCCCC=CCCC=O,odorant receptor agonist call,OR2M4 (Homo sapiens),inactive
same,odorant receptor agonist call,OR2M5 (Homo sapiens),inactive
same,odorant receptor agonist call,OR2M5 D11G,inactive
Cc1ccc(C(C)C)cc1O,odorant receptor agonist call,OR2M4 (Homo sapiens),inactive
CC1=NC(C)C(C)S1 (stereo not drawn),odorant receptor agonist call,OR2M4 (Homo sapiens),inactive
same,odorant receptor agonist call,OR2M5 (Homo sapiens),inactive
same,odorant receptor agonist call,OR2M5 D11G,inactive
CCCCCCCCC(OC(C)=O)OC(C)=O,odorant receptor agonist call,OR2M4 (Homo sapiens),inactive
CCc1ccc(CC(C)(C)C=O)cc1,odorant receptor agonist call,OR2M4 (Homo sapiens),inactive
